Source: ChEMBL document CHEMBL3098105, “7,7'-Diazaindirubin--a small molecule inhibitor of casein kinase 2 in vitro and in cells” (Bioorg Med Chem, 2014)
Active and inactive are the calls of the source. The rule behind the calls is not given here.

Columns and labels:
[1] = target: Tyrosine-protein kinase FRK (Homo sapiens) (UniProt P42685); assay: Inhibition of human PTK5 assessed as residual activity at 1 uM relative to control
MCF7 [2] = assay: Antiproliferative activity against human MCF7 cells after 3 days by SRB assay; assay type: functional, cell-based; conditions: MCF7, 72 h
Outline: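 Cells grown at 37 °C, 5% CO2, with 10% heat-inactivated FBS: LXFL529L in RPMI 1640, MCF7 and HT29 in DMEM. Seeded, allowed 24 h growth, then exposed to the drug at various concentrations for 3 days in serum medium. Fixed with TCA for 1 h at 4 °C, stained with 0.4% SRB, eluted in 10 mM Tris pH 10.5, read at 570 nm as % T/C. IC50 taken from dose–response curves of at least three independent experiments.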

[3] = target: Protein kinase C theta type (Homo sapiens) (UniProt Q04759); assay: Inhibition of human PKCtheta assessed as residual activity at 1 uM relative to control
Chain of Protein kinase C theta type (Homo sapiens) (Q04759 whole entry, looked up): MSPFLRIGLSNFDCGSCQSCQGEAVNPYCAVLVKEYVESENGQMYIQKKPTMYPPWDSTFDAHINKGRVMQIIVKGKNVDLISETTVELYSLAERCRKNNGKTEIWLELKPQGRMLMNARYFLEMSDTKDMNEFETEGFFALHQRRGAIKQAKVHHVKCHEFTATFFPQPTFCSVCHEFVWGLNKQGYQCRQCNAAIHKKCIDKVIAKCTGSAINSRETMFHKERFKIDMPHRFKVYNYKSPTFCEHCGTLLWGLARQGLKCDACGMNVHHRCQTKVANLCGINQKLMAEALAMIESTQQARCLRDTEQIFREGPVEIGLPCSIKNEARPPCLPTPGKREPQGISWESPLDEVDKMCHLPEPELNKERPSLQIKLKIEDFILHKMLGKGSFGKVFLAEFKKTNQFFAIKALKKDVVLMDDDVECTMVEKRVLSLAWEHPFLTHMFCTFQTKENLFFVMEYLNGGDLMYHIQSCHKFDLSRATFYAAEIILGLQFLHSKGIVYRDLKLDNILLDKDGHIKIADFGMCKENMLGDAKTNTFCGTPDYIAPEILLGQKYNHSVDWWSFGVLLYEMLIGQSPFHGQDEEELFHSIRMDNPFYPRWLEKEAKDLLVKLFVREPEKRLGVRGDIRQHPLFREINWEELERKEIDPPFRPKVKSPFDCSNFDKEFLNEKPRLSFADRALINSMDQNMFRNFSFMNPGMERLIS

[4] = target: Activated CDC42 kinase 1 (Homo sapiens) (UniProt Q07912); assay: Inhibition of human ACK1 assessed as residual activity at 1 uM relative to control
Chain of Activated CDC42 kinase 1 (Homo sapiens) (Q07912 whole entry, looked up): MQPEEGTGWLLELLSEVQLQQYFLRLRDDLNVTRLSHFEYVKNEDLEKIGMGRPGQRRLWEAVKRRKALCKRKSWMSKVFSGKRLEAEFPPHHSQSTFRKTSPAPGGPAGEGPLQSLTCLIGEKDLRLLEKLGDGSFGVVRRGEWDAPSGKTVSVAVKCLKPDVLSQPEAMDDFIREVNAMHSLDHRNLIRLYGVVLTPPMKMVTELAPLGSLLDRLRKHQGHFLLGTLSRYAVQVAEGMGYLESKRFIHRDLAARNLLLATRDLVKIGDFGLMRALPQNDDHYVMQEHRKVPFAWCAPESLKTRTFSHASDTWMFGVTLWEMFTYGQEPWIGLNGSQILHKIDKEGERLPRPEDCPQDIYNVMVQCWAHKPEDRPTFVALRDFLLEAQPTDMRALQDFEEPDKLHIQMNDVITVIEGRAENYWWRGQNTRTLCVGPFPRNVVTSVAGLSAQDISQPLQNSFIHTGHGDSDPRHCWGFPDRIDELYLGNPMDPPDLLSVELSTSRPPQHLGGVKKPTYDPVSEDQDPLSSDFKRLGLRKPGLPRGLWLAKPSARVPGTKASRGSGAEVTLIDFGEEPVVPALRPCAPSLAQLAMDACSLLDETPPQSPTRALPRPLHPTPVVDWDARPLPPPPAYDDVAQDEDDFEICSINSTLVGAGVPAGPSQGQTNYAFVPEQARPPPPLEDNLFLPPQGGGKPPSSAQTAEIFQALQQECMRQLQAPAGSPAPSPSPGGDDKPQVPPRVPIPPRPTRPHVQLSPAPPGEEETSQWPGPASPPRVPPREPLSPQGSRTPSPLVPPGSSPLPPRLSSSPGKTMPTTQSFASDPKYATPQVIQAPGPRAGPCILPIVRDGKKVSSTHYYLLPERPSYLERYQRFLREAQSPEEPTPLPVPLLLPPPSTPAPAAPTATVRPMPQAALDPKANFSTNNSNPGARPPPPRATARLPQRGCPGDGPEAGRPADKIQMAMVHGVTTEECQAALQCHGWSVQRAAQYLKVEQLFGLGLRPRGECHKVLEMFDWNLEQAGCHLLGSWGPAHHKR

[5] = target: Casein kinase II subunit alpha' (Homo sapiens) (UniProt P19784); assay: Inhibition of human CK2a2 assessed as residual activity at 1 uM relative to control
[6] = target: Serine/threonine-protein kinase N2 (Homo sapiens) (UniProt Q16513); assay: Inhibition of human PRK2 assessed as residual activity at 1 uM relative to control
[7] = target: Serine/threonine-protein kinase MRCK beta (Homo sapiens) (UniProt Q9Y5S2); assay: Inhibition of human MRCKbeta assessed as residual activity at 1 uM relative to control
[8] = target: Serine/threonine-protein kinase MARK2 (Homo sapiens) (UniProt Q7KZI7); assay: Inhibition of human PAR1Balpha assessed as residual activity at 1 uM relative to control
SR = assay: Antiproliferative activity against human SR cells after 3 days by sulforhodamine B assay; assay type: functional; conditions: 72 h
[9] = target: Serine/threonine-protein kinase 3 (Homo sapiens) (UniProt Q13188); assay: Inhibition of human MST2 assessed as residual activity at 1 uM relative to control
[10] = target: Proto-oncogene tyrosine-protein kinase Src (Homo sapiens) (UniProt P12931); assay: Inhibition of SRC (unknown origin) assessed as residual activity at 10 uM relative to control
[11] = target: Cyclin-dependent kinase 1/cyclin B1 (Homo sapiens) (UniProt P06493+P14635); assay: Inhibition of CDK1/CycB1 (unknown origin) assessed as residual activity at 10 uM relative to control; assay type: protein-complex assay
[12] = target: Casein kinase II (Homo sapiens) (UniProt P67870+P68400+P19784); assay: Inhibition of CK2 in human MCF7 cells assessed as reduction of Akt phosphorylation at S473 at 1 uM after 30 mins by Western blot analysis; assay type: cell-based
Outline: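 MCF7 cells were grown at 37 °C and 5% CO2 in DMEM with 10% heat-inactivated FBS and penicillin/streptomycin. Cells were exposed to 1 µM for the indicated times, with DMSO as the untreated control. Extracts were made in urea lysis buffer, and 20–40 µg protein was run on 10% SDS–PAGE. Blots were probed with primary antibodies (1:1000, overnight, 4 °C) and read by ECL, with β-actin as loading control.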

IGROV-1 = assay: Antiproliferative activity against human IGROV1 cells after 3 days by sulforhodamine B assay; assay type: functional; conditions: IGROV-1, 72 h
Outline: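 Tested in the NCI 60 cell line panel. GI50 is the concentration giving 50% inhibition of cell growth, and values are the mean of two series of tests.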

[13] = target: RAC-gamma serine/threonine-protein kinase (Homo sapiens) (UniProt Q9Y243); assay: Inhibition of human PKBgamma assessed as residual activity at 1 uM relative to control
Chain of RAC-gamma serine/threonine-protein kinase (Homo sapiens) (Q9Y243 whole entry): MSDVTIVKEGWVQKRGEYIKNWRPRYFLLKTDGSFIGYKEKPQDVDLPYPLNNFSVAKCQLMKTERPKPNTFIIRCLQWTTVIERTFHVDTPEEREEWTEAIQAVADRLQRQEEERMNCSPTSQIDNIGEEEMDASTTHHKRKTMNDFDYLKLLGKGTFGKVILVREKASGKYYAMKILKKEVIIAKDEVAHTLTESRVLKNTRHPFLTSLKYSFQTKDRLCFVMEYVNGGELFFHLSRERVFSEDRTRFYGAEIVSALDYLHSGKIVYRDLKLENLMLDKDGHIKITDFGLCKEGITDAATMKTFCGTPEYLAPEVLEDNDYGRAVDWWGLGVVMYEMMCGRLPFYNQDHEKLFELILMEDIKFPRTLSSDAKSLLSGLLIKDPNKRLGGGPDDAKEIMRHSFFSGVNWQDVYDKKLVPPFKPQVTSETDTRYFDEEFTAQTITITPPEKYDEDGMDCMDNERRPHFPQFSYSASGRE

[14] = target: Receptor tyrosine-protein kinase erbB-4 (Homo sapiens) (UniProt Q15303); assay: Inhibition of human ErbB4 assessed as residual activity at 1 uM relative to control
[15] = target: Ephrin type-A receptor 4 (Homo sapiens) (UniProt P54764); assay: Inhibition of human EphA4 assessed as residual activity at 1 uM relative to control
[16] = target: Serine/threonine-protein kinase D1 (Homo sapiens) (UniProt Q15139); assay: Inhibition of human PKCmu assessed as residual activity at 1 uM relative to control
[17] = target: Serine/threonine-protein kinase NLK (Homo sapiens) (UniProt Q9UBE8); assay: Inhibition of human NLK assessed as residual activity at 1 uM relative to control
Chain of Serine/threonine-protein kinase NLK (Homo sapiens) (Q9UBE8 whole entry): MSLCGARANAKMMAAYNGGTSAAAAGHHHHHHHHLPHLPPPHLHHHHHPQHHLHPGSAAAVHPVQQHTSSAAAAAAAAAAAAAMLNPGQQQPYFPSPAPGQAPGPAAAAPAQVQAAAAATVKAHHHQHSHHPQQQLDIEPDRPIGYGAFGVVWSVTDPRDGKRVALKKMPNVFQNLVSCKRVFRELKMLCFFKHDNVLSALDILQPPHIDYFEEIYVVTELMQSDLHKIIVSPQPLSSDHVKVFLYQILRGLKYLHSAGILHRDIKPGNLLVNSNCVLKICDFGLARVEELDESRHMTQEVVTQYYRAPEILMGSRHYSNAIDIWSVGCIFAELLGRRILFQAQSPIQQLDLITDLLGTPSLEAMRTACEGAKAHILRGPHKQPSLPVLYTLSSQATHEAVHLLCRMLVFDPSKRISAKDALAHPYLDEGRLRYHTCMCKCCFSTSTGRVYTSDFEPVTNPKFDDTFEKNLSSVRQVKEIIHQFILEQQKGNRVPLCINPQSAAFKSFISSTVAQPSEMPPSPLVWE

[18] = target: Tyrosine-protein kinase ABL2 (Homo sapiens) (UniProt P42684); assay: Inhibition of human Arg assessed as residual activity at 1 uM relative to control
MCF7 [19] = assay: Cell cycle arrest in human MCF7 cells assessed as accumulation at sub-G1 phase at 0.5 uM after 24 hrs using propidium iodide staining by FACS analysis (reference value: 0.17%); assay type: functional
[20] = target: Cyclin-dependent kinase 5/CDK5 activator 1 (Homo sapiens) (UniProt Q00535+Q15078); assay: Inhibition of CDK5/p35NCK (unknown origin) assessed as residual activity at 1 uM relative to control; assay type: protein-complex assay
[21] = target: Rho-associated protein kinase 2 (Homo sapiens) (UniProt O75116); assay: Inhibition of human ROCK-2 assessed as residual activity at 1 uM relative to control
Chain of Rho-associated protein kinase 2 (Homo sapiens) (O75116 whole entry, looked up): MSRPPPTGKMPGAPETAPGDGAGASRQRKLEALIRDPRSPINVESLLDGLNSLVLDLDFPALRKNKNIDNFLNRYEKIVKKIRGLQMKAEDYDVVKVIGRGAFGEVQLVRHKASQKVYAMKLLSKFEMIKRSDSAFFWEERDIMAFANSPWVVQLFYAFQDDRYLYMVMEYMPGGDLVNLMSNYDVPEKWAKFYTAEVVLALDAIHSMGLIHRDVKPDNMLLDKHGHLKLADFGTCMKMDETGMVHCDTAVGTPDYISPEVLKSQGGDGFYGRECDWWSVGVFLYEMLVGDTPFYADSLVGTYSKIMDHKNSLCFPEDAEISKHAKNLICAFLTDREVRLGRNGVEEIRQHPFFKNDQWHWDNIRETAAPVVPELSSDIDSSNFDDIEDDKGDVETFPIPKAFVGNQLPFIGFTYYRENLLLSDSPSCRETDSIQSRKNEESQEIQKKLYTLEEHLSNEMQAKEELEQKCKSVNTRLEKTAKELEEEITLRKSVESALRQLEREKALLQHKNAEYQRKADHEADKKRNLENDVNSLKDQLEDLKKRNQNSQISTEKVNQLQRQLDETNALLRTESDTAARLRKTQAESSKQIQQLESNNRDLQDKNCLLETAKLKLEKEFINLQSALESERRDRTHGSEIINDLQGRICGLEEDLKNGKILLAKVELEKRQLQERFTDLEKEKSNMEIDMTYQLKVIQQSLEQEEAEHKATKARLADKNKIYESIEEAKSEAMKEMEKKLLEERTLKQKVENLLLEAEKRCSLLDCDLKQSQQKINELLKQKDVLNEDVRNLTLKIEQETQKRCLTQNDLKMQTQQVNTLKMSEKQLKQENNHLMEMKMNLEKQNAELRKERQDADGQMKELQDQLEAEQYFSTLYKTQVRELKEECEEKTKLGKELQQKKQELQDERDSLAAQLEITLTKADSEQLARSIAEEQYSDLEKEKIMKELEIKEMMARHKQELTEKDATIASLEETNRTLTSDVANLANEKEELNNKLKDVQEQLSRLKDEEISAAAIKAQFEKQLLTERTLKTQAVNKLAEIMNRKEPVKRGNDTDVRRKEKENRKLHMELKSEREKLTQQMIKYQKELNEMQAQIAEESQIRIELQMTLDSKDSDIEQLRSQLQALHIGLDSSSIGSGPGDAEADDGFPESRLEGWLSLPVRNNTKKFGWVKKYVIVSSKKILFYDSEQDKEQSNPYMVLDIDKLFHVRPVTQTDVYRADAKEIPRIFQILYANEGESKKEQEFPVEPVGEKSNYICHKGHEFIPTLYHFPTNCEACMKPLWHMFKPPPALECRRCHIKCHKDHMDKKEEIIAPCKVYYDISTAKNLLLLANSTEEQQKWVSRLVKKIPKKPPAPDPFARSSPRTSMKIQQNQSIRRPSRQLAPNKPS

[22] = target: Insulin-like growth factor 1 receptor (Homo sapiens) (UniProt P08069); assay: Inhibition of human IGF-1R assessed as residual activity at 1 uM relative to control
[23] = target: Calcium/calmodulin-dependent protein kinase type IV (Homo sapiens) (UniProt Q16566); assay: Inhibition of human CaMK4 assessed as residual activity at 1 uM relative to control
[24] = target: Misshapen-like kinase 1 (Homo sapiens) (UniProt Q8N4C8); assay: Inhibition of human MINK assessed as residual activity at 1 uM relative to control
[25] = target: Dual specificity mitogen-activated protein kinase kinase 7 (Homo sapiens) (UniProt O14733); assay: Inhibition of human MKK7beta assessed as residual activity at 1 uM relative to control
[26] = target: RAC-alpha serine/threonine-protein kinase (Homo sapiens) (UniProt P31749); assay: Inhibition of human PKBalpha assessed as residual activity at 1 uM relative to control
MCF7 [27] = assay: Cell cycle arrest in human MCF7 cells assessed as accumulation at G1 phase at 0.5 uM after 24 hrs using propidium iodide staining by FACS analysis (reference value: 57.74%); assay type: functional
[28] = target: Tyrosine-protein kinase JAK2 (Homo sapiens) (UniProt O60674); assay: Inhibition of JAK2 (unknown origin) assessed as residual activity at 1 uM relative to control
[29] = target: Tyrosine-protein kinase Fes/Fps (Homo sapiens) (UniProt P07332); assay: Inhibition of human Fes assessed as residual activity at 1 uM relative to control
Chain of Tyrosine-protein kinase Fes/Fps (Homo sapiens) (P07332 whole entry): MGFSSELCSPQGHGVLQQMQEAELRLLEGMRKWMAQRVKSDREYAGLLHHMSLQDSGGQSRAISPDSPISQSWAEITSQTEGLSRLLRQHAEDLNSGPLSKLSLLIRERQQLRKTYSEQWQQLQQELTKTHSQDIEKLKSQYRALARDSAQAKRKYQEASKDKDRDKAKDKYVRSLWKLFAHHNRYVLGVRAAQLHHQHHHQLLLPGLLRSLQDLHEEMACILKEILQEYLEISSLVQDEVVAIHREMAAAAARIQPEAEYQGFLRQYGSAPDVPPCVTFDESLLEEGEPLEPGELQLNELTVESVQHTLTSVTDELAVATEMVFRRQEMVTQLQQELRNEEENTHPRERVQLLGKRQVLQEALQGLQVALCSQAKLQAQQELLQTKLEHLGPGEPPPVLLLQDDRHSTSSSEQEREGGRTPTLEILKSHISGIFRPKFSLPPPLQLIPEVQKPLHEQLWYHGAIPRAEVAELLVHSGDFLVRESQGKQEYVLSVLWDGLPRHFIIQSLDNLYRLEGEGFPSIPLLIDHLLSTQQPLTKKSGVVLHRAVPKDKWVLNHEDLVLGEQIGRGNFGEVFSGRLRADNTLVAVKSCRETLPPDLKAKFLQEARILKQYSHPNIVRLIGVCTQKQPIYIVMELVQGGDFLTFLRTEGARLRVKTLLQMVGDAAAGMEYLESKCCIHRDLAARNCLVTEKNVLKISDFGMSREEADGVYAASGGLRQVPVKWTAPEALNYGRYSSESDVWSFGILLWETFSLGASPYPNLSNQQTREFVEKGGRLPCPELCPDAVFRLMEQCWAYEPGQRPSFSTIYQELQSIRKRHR

[30] = target: Ephrin type-A receptor 8 (Homo sapiens) (UniProt P29322); assay: Inhibition of human EphA8 assessed as residual activity at 1 uM relative to control

`O=C1Nc2ncccc2/C1=C1/Nc2ncccc2C1=O` was tested, and the Activity [1] was 92%, the IC50 (MCF7 [2]) was 500 nM and the Activity [3] was 116%. For the same molecule, the Activity [4] was 97%, the Activity [5] was 28% and the Activity [6] was 95%. The Activity [7] was 102%, the Activity [8] was 53% and the GI50 (SR) was 2730 nM. The Activity [9] was 105%, the Activity [10] was 107% and the Activity [11] was 89%. The inhibition [12] was “Active”, the GI50 (IGROV-1) was 577 nM and the Activity [13] was 126%. It also gave an Activity [14] of 121%, an Activity [15] of 78% and an Activity [16] of 93%. For the same molecule, the Activity [17] was 123%, the Activity [18] was 98% and the Activity (MCF7 [19]) was 0.37%. The Activity [20] was 106%, the Activity [21] was 114% and the Activity [22] was 112%. It also gave an Activity [23] of 100%, an Activity [24] of 62% and an Activity [25] of 103%. For the same molecule, the Activity [26] was 94%, the Activity (MCF7 [27]) was 59.53% and the Activity [28] was 103%. It also gave an Activity [29] of 107% and an Activity [30] of 114%.
